# Tb hexokinase = T. brucei hexokinase 1 inhibition; recombinant TbHK1, G6PDH-coupled NADH A340; inhibition, % at 10 µM; 220,000 tested, 0.11% active; AID 1430;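 active means inhibition of 50% or more in the single-dose primary screen; inactive means inhibition below 50%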
# Runt-CBFb FRET = blocks binding of human RUNX1 Runt domain to CBFb; Q01196+Q13951; Cerulean-Runt/Venus-CBFb FRET ratio 530/480, 1 h; inhibition, % at 20 µM; 220,000 tested, 0.46% active;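 active means inhibition over about 50% at 20 µM in the single-dose screen, limit read from the data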;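 further: 0% = DMSO wells and 100% = excess unlabeled CBFb competitor control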
#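 test system = Cerulean-Runt domain fusion protein, energy donor | probe or stimulus = Venus-CBFb binding partner, 100 nM | incubation = two 1 h room-temperature incubations shielded from light | detection = fluorescence energy transfer, 422 nm excitation, 530/480 nm emission | measure = loss of energy transfer signal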
# Runt-SMMHC FRET = blocks binding of human RUNX1 Runt domain to CBFb-SMMHC. Cerulean-Runt/Venus-CBFb-SMMHC FRET ratio 530/480, 1 h. inhibition, % at 20 µM. AID 1434. Q01196+Q13951. 220,000 tested, 0.74% active;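 active means mean inhibition across duplicate retests at 20 µM reaching about 50%, limit read from the data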;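 further: 0% = DMSO wells and 100% = wells with excess untagged CBFb-SMMHC; inhibitors lower the FRET ratio by blocking Runt binding to CBFb-SMMHC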
# RanGTP-Impb inh = inhibitors of RanGTP-importin-beta interaction, primary screen, biochemical, FRET, CFP-Ran, YFP-importin-beta, homogeneous; cell-free CFP-Ran/YFP-importin-beta FRET ratio; inhibition, % (no concentration beside the values); 300,000 tested, 1.1% active;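 active means more than half of the replicate wells show a fall in the fluorescence ratio signal beyond about 16%, limit read from the data, passing the limit was not always enough; inconclusive means exactly half of the replicate wells pass the set limit; inactive means fewer than half of replicates pass the limit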;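 further: 0% = DMSO wells and 100% = Ran loaded with GDP instead of GTP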
# Hck-Nef inh = inhibitors of human Hck kinase activated by Nef | P08631 | Recombinant Hck-YEEI plus Nef, Z-Lyte FRET kinase assay | inhibition, % at 20 µM | 220,000 tested, 0.68% active;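 active means Hck-Nef kinase inhibition above about 50%, limit read from the data; inactive means inhibition below that limit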;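 further: 0% = DMSO with Hck plus Nef and 100% = Hck alone without Nef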
# Target sequence (P08631 whole entry, looked up): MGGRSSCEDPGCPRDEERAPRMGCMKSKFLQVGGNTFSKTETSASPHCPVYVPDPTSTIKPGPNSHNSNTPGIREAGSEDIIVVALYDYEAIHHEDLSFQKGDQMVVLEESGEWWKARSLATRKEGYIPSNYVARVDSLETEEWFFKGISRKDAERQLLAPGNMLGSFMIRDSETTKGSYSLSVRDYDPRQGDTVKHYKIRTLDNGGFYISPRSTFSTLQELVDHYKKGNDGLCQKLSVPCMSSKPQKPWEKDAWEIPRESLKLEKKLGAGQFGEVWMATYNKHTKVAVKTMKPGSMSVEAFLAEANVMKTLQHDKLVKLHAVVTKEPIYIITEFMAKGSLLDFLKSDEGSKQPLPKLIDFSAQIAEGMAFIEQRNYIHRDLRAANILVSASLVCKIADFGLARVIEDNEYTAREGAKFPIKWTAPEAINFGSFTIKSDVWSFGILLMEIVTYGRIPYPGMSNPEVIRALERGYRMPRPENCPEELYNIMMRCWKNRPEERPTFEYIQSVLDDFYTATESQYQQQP
# Runt-CBFb TRFRET = inhibitors of human RUNX1 Runt domain binding to CBFb | shares compounds with Runt-CBFb FRET | TR-FRET RUNX1 Runt domain-CBFb binding | inhibition, % at 20 µM | 480 tested, 20% active | AID 1502; in the data active means inhibition above about 40%
# YIC counter = counter-screen: alters YIC FRET probe signal. shares compounds with RanGTP-Impb inh. Purified YIC probe, intramolecular FRET ratio YFP/CFP. IC50, µM. 1,000 tested, 40% active. AID 435026;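 active means fitted half-maximal inhibitory concentration no more than tenfold above the top dose tested; inconclusive means flat fit with 30 to 70% activity, or poor fit; inactive means half-maximal concentration beyond tenfold above the top dose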
# Starred values were filed as active, the others as inactive; i = inactive; ? = inconclusive; / = no result shown; + = active, no number. A selection: hits, their analogues and other compounds. The true share with any hit is near 1.9%.
SMILES,Tb hexokinase,Runt-CBFb FRET,Runt-SMMHC FRET,RanGTP-Impb inh,Hck-Nef inh,Runt-CBFb TRFRET,others
CC(C)(C)c1ccc(C(=O)Nc2ccc(O)c3c(=O)cc(-c4cccc(Cl)c4)oc23)cc1,-9,2,-7,-7,25,/,
N#Cc1c(N)n(CCNC(=O)c2ccc(Cl)cc2)c2nc3ccccc3nc12,-7,94*,44,28*,12,/,YIC counter=2*
Cc1ccc(NC2SC(=O)N(CC(=O)O)C2=O)cc1 (stereo not drawn),5,2,-1,3,-2,/,
COCCNC(=O)/C(C#N)=C/c1ccc(OC(=O)c2cccs2)c(OC)c1,-29,-2,1,1,22,/,
O=C(CN1CC(=O)Oc2ccccc21)NCc1ccco1,13,5,3,19*,2,/,YIC counter=>50
CN(C)CCCNS(=O)(=O)c1ccc(N2CCC(c3ccc(Cl)cc3)=N2)cc1,-33,57*,93*,27*,+,-25,
CCc1ccc(N2C(=O)C(Cl)=C(N3CCOCC3)C2=O)cc1,-1,68*,70,-2,16,12,
CCOC(=O)C1=C(C)N(c2ccc(OC)cc2)C(=O)/C1=C\c1ccc(O)c(OCC)c1,-2,65*,-4,-12,-309,32,
c1cncc(Nc2c3ccccc3nc3ccccc23)c1,/,/,/,34*,/,/,YIC counter=>50
CCCn1c(SCC(=O)Nc2ccc(NC(C)=O)cc2)nc2c1c(=O)n(C)c(=O)n2C,/,/,/,17*,/,/,YIC counter=>50
CCCCN1C(=O)/C(=C/C=C2\Oc3ccccc3N2CC)SC1=S,-4,4,-47,-6,24,/,
O=c1[nH]c2ccccc2c(O)c1O,38,59*,57*,1,-38,39,
O=C(NCCCN1CCOCC1)c1sc2cc([N+](=O)[O-])ccc2c1Cl,-6,50*,39,3,-84,-2,
CCN(CC)c1ccc(NC(=O)c2ccc3c(c2)c(C)c(C)n3C)cc1,-2,0,15,-2,26,/,
COc1ccc(CCNC(=O)c2cc3c(=O)n4ccccc4nc3n(C3CCCCC3)c2=N)cc1OC,/,/,/,23*,/,/,YIC counter=26*
S=C(NC1CCCC1)NN1CCOCC1,-1,0,2,-4,-57,/,
Cc1nn(-c2ccccc2)c(C)c1C(=O)OCC(=O)Nc1ccc2c(c1)OCO2,-1,-2,2,-1,0,/,
Cc1ccc(C)c(S(=O)(=O)N/N=C/c2ccc(N3CCOCC3)cc2)c1,-28,-2,-7,0,16,/,
Cc1ccc2nc(N3CCN(Cc4nnnn4Cc4ccccc4)CC3)c(C#N)cc2c1,4,26,62*,17*,4,/,YIC counter=22*
CC(C)OC(=O)c1c(N)n(CCCN2CCOCC2)c2nc3ccccc3nc12,-18,65*,84*,25*,25,32,YIC counter=31*
O=C(c1cc2c(=O)n3ccccc3nc2s1)N1CCN(Cc2ccccc2)CC1,/,/,/,21*,/,/,YIC counter=>50
O=C1OC(c2ccc(Cl)cc2)=C/C1=C/c1cccnc1,/,/,/,4,/,/,
COc1ccccc1Nc1c2ccccc2nc2ccccc12,/,/,/,27*,/,/,YIC counter=>50
COc1ccc(CCNC(=O)c2cc3c(=O)n4ccccc4nc3n(CCCN3CCOCC3)c2=N)cc1,/,/,/,20*,/,/,YIC counter=21*
O=C(CSCc1cc(=O)n2nc(C3CC3)sc2n1)Nc1ccc(F)cc1,/,/,/,8,/,/,
SMILES,Tb hexokinase,Runt-CBFb FRET,Runt-SMMHC FRET,RanGTP-Impb inh,Hck-Nef inh,Runt-CBFb TRFRET,others
CCN(CC)CCCCNc1ncc2cc(-c3cc(OC)cc(OC)c3)c(NC(=O)NC(C)(C)C)nc2n1,/,/,/,9,/,/,
COc1ccc(/C=C(\C#N)C(=O)Nc2cccc3ncccc23)cc1OC,-50,69*,60*,50*,32,64*,
O=C(CCSc1ccccn1)c1ccccc1,-11,59*,45,2,14,5,
O=[N+]([O-])c1cc([N+](=O)[O-])c(Oc2cc(Cl)ccc2Cl)cc1NC1CCCCCCC1,/,/,/,2,/,/,
CCc1cc(=O)n2c([nH]c3ccccc32)c1C#N,-13,7,5,-5,6,/,
O=C(Cn1c2ccccc2c(=O)c2ccccc21)N/N=C/c1ccc(N2CCCC2)c([N+](=O)[O-])c1,-26,76*,133*,28*,37,-1,YIC counter=>50
Cc1ccc2c(c1)C(=O)CCN2,9,-41,-152,?,5,/,
COC(=O)c1ccc(C(=O)OC)c(NC(=S)N2CC(C)CC(C)C2)c1 (stereo not drawn),-6,14,29,?,8,/,
Cc1coc2c(C)c3oc(=O)c4c(c3cc12)CCC4,-7,/,/,/,17,/,
COc1ccc(CCNC(=O)c2cc3c(=O)n4ccccc4nc3n(CC3CCCO3)c2=N)cc1OC (stereo not drawn),/,/,/,18*,/,/,YIC counter=27*
COCCNC(=O)/C(C#N)=C/c1c(N2CCN(c3ccc(OC)cc3)CC2)nc2c(C)cccn2c1=O,/,/,/,19*,/,/,YIC counter=46*
COc1ccc(Cn2c(O)c(C=Nc3ccc(OC)cc3)c3ccccc3c2=O)cc1,-16,-166,-25,29*,2,/,YIC counter=>26
Cc1ccc([N+](=O)[O-])cc1N=Nc1c(C)[nH]n(C(N)=S)c1=O,/,/,/,2,/,/,
CCOC(=O)c1cc(C)[nH]c1C,-4,0,2,0,11,/,
CN(Cc1ccccc1)c1ccc(C(CC(N)=O)NC(=O)c2ccccc2)cc1[N+](=O)[O-] (stereo not drawn),/,/,/,-5,/,/,
COc1cc(N2C(=O)C=CC2=O)c(OC)cc1Cl,-12,64*,70*,?,-157,11,
Cc1cc2cc(C#N)c(N3CCOCC3)nc2cc1Cl,/,/,/,7,/,/,
COc1cc(CN2CCN(c3ncccn3)CC2)cc(OC)c1,/,/,/,3,/,/,
Cc1cc(Nc2ccccc2)nn1C(=O)c1ccccc1,-7,-2,-6,18*,3,/,YIC counter=>50
COc1ccc(/C=N/NC(=O)c2sc3nc(C)cc(C)c3c2N)cc1,-9,19,35,23*,8,/,YIC counter=6.6*
COCC(C)OC(=O)c1c(N)n(CC(C)C)c2nc3ccccc3nc12 (stereo not drawn),-27,63*,126*,21*,33,33,YIC counter=26*

# Source: PubChem
